Here are results for 18 compounds from ChEMBL document CHEMBL1155357, “The synthesis of 2- and 3-aryl indoles and 1,3,4,5-tetrahydropyrano[4,3-b]indoles and their antibacterial and antifungal activity” (2009).

Structures are written as SMILES. ≈ marks a conversion by molar mass, not a printed value. Calls of active or inactive are those of the source. No cut-off for these calls is given here.

In assay [1] the test system is Escherichia coli. Put plainly: Antimicrobial activity against Escherichia coli ATCC 8739 after 6 hrs. The class given is functional. As to conditions: ATCC 8739, 6 h. The procedure, abridged:
(§1)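 Broth microdilution MIC. Compounds were dissolved in acetone at a 5 mg/mL starting concentration, added to wells containing sterile water, then serially doubled down. Inoculum was 1 × 10⁶ CFU/mL, incubated 37 °C for 24 h. Then 0.2 mg/mL p-iodonitrotetrazolium violet was added and colour read after 6 h. MIC was the lowest concentration without growth. Acetone and ciprofloxacin (starting 0.01 mg/mL) served as controls. At least triplicate, on consecutive days.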

A further assay has as its system Bacillus cereus. Description: Antimicrobial activity against Bacillus cereus ATCC 11778 after 6 hrs. The following applies: ATCC 11778, 6 h. The class given is functional. The procedure, abridged: as §1
The next assay has as its system Candida albicans. Description: Antimicrobial activity against Candida albicans ATCC 10231 after 24 hrs. The assay is classed as functional. The following applies: ATCC 10231, 24 h. The procedure, abridged:
(§2)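 Yeast MIC by serial doubling dilution. Compounds were dissolved in acetone at a 5 mg/mL starting concentration into sterile-water wells. Inoculum was 1 × 10⁶ CFU/mL at 37 °C for 24 h plus a further 24 h. Then 0.2 mg/mL p-iodonitrotetrazolium violet was added and colour read after 24 h. MIC was the lowest concentration showing no growth. Acetone and amphotericin B (starting 0.01 mg/mL) served as controls. At least triplicate, on consecutive days.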

The subject of assay [2] is Cryptococcus neoformans. Description: Antimicrobial activity against Cryptococcus neoformans ATCC 90112 after 24 hrs. As to conditions: ATCC 90112, 24 h. The assay is classed as functional. The procedure, abridged:
as §2

Assay [3] has as its system Staphylococcus aureus. Description: Antimicrobial activity against Staphylococcus aureus ATCC 6538 after 6 hrs. The assay is classed as functional. As to conditions: ATCC 6538, 6 h. The procedure, abridged: as §1
A further assay relates to Klebsiella pneumoniae. Put plainly: Antimicrobial activity against Klebsiella pneumoniae ATCC 13831 after 6 hrs. As to conditions: ATCC 13831, 6 h. The class given is functional. The procedure, abridged: as §1
In assay [4] the test system is Staphylococcus aureus. Description: Antimicrobial activity against Staphylococcus aureus ATCC 6538 at 1250 ug/mL after 6 hrs. The class given is functional, organism-based.
Assay [5] deals with Escherichia coli. Description: Antimicrobial activity against Escherichia coli ATCC 8739 at 1250 ug/mL after 6 hrs. The assay is classed as functional, organism-based.
The test system of assay [6] is Cryptococcus neoformans. Put plainly: Antimicrobial activity against Cryptococcus neoformans ATCC 90112 at 1250 ug/mL after 24 hrs. The assay is classed as functional, organism-based.

A word on the MIC: it is the lowest concentration found to suppress growth. `c1ccc(-c2c[nH]c3ccccc23)cc1` [3-PHENYLINDOLE]: the MIC in the assay on Escherichia coli [1] is 156 µg/mL (≈ 807 µM); against Bacillus cereus, 19.5 µg/mL (≈ 101 µM); in the assay on Candida albicans, 19.5 µg/mL (≈ 101 µM); against Cryptococcus neoformans [2], 65.1 µg/mL (≈ 337 µM); with Staphylococcus aureus [3], 39 µg/mL (≈ 202 µM); in the assay with Klebsiella pneumoniae, 469 µg/mL (≈ 2430 µM).

Regarding `COc1cc(-c2c[nH]c3ccccc23)c(OC)cc1Br`, the MIC worked out at 469 µg/mL (≈ 1410 µM) in the assay on Escherichia coli [1]; 235 µg/mL (≈ 707 µM) against Bacillus cereus; 156 µg/mL (≈ 470 µM) against Candida albicans; 261 µg/mL (≈ 786 µM) against Cryptococcus neoformans [2]; 156 µg/mL (≈ 470 µM) in the assay with Staphylococcus aureus [3]; 313 µg/mL (≈ 942 µM) in the assay on Klebsiella pneumoniae.

Consider `COc1cc(-c2c[nH]c3ccccc23)cc(OC)c1OC`, for which the MIC turned out to be 313 µg/mL (≈ 1100 µM) against Escherichia coli [1]; 235 µg/mL (≈ 829 µM) in the assay on Bacillus cereus; 313 µg/mL (≈ 1100 µM) in the assay with Candida albicans; 29.3 µg/mL (≈ 103 µM) against Cryptococcus neoformans [2]; 313 µg/mL (≈ 1100 µM) against Klebsiella pneumoniae. The outcome in the assay with Staphylococcus aureus [4] was inactive.

As for `COc1ccc(-c2cc3ccccc3[nH]2)cc1`, the MIC with Escherichia coli [1] was determined as 625 µg/mL (≈ 2800 µM); with Bacillus cereus, 156 µg/mL (≈ 699 µM); in the assay with Candida albicans, 156 µg/mL (≈ 699 µM); against Cryptococcus neoformans [2], 58.5 µg/mL (≈ 262 µM); against Staphylococcus aureus [3], 635 µg/mL (≈ 2840 µM); with Klebsiella pneumoniae it was 313 µg/mL (≈ 1400 µM).

As for `COc1ccc2[nH]c(-c3cc(OC)c(OC)c(OC)c3)cc2c1`, the MIC worked out at 625 µg/mL (≈ 1990 µM) in the assay with Escherichia coli [1]; 156 µg/mL (≈ 498 µM) against Bacillus cereus; 156 µg/mL (≈ 498 µM) in the assay on Candida albicans; 32.5 µg/mL (≈ 104 µM) with Cryptococcus neoformans [2]; 313 µg/mL (≈ 999 µM) in the assay with Staphylococcus aureus [3]; 313 µg/mL (≈ 999 µM) with Klebsiella pneumoniae.

In the case of `COc1ccc(-c2c[nH]c3ccccc23)cc1`, the outcome in the assay on Escherichia coli [5] was inactive. The minimal inhibitory concentration (MIC) against Bacillus cereus is 625 µg/mL (≈ 2800 µM); in the assay with Candida albicans it was 156 µg/mL (≈ 699 µM); in the assay on Cryptococcus neoformans [2], 78 µg/mL (≈ 349 µM); in the assay on Staphylococcus aureus [3], 469 µg/mL (≈ 2100 µM); with Klebsiella pneumoniae, 208 µg/mL (≈ 932 µM).

Take `COc1ccc2[nH]cc(-c3ccccc3C)c2c1`: the minimal inhibitory concentration (MIC) was found to be 313 µg/mL (≈ 1320 µM) against Escherichia coli [1]; 19.5 µg/mL (≈ 82.2 µM) against Bacillus cereus; 117 µg/mL (≈ 493 µM) with Candida albicans; 625 µg/mL (≈ 2630 µM) in the assay with Cryptococcus neoformans [2]; 29.3 µg/mL (≈ 123 µM) in the assay on Staphylococcus aureus [3]; 313 µg/mL (≈ 1320 µM) in the assay on Klebsiella pneumoniae.

Consider `COc1ccc2[nH]cc(-c3cc(OC)c(OC)c(OC)c3)c2c1`, for which the MIC in the assay with Escherichia coli [1] was determined as 313 µg/mL (≈ 999 µM); in the assay with Bacillus cereus, 156 µg/mL (≈ 498 µM); with Candida albicans, 313 µg/mL (≈ 999 µM); against Cryptococcus neoformans [2], 29.3 µg/mL (≈ 93.5 µM); in the assay with Staphylococcus aureus [3], 313 µg/mL (≈ 999 µM); in the assay on Klebsiella pneumoniae it was 313 µg/mL (≈ 999 µM).

As for `COc1ccc(-c2cc3cc(OC)ccc3[nH]2)cc1`, the result with Escherichia coli [5] was inactive. The minimum inhibitory concentration (MIC) in the assay on Bacillus cereus was 313 µg/mL (≈ 1240 µM); with Candida albicans it was 235 µg/mL (≈ 928 µM); with Staphylococcus aureus [3], 625 µg/mL (≈ 2470 µM); in the assay on Klebsiella pneumoniae, 313 µg/mL (≈ 1240 µM).

`COc1ccc2[nH]c(-c3ccccc3C)cc2c1`: the MIC was 468 µg/mL (≈ 1970 µM) against Escherichia coli [1]; 156 µg/mL (≈ 657 µM) against Bacillus cereus; 313 µg/mL (≈ 1320 µM) against Candida albicans; 235 µg/mL (≈ 990 µM) against Staphylococcus aureus [3]; 313 µg/mL (≈ 1320 µM) in the assay with Klebsiella pneumoniae.

Consider `COc1ccc2[nH]cc(-c3ccccc3C=O)c2c1`, for which the MIC was 235 µg/mL (≈ 935 µM) in the assay on Escherichia coli [1]; 78 µg/mL (≈ 310 µM) in the assay with Bacillus cereus; 156 µg/mL (≈ 621 µM) with Candida albicans; 313 µg/mL (≈ 1250 µM) against Cryptococcus neoformans [2]; 156 µg/mL (≈ 621 µM) in the assay with Staphylococcus aureus [3]; 313 µg/mL (≈ 1250 µM) with Klebsiella pneumoniae.

In the case of `COc1cc(-c2cc3ccccc3[nH]2)cc(OC)c1OC`, the MIC came out at 313 µg/mL (≈ 1100 µM) in the assay with Escherichia coli [1]; 20 µg/mL (≈ 70.6 µM) in the assay on Bacillus cereus; 117 µg/mL (≈ 413 µM) against Candida albicans; 313 µg/mL (≈ 1100 µM) in the assay with Cryptococcus neoformans [2]; 469 µg/mL (≈ 1660 µM) with Staphylococcus aureus [3]; 391 µg/mL (≈ 1380 µM) with Klebsiella pneumoniae.

For the compound `COc1ccc2[nH]cc(-c3ccccc3)c2c1`, the MIC against Escherichia coli [1] was found to be 625 µg/mL (≈ 2800 µM); against Bacillus cereus, 15.6 µg/mL (≈ 69.9 µM); with Candida albicans, 78 µg/mL (≈ 349 µM); in the assay with Cryptococcus neoformans [2], 235 µg/mL (≈ 1050 µM); in the assay with Staphylococcus aureus [3] it was 39.1 µg/mL (≈ 175 µM); in the assay with Klebsiella pneumoniae, 313 µg/mL (≈ 1400 µM).

`COc1ccc2[nH]c(-c3ccccc3)cc2c1`: the outcome in the assay on Escherichia coli [5] and in the assay with Cryptococcus neoformans [6] was inactive. The MIC was 3.9 µg/mL (≈ 17.5 µM) with Bacillus cereus, 469 µg/mL (≈ 2100 µM) in the assay on Candida albicans, 156 µg/mL (≈ 699 µM) against Staphylococcus aureus [3] and 469 µg/mL (≈ 2100 µM) with Klebsiella pneumoniae.

`c1ccc2[nH]c(-c3cccc4ccccc34)cc2c1`: the MIC in the assay on Escherichia coli [1] was 938 µg/mL (≈ 3860 µM); with Bacillus cereus, 625 µg/mL (≈ 2570 µM); in the assay with Candida albicans, 156 µg/mL (≈ 641 µM); against Cryptococcus neoformans [2], 625 µg/mL (≈ 2570 µM); against Staphylococcus aureus [3] it was 625 µg/mL (≈ 2570 µM); against Klebsiella pneumoniae, 313 µg/mL (≈ 1290 µM).

Take `c1ccc(-c2cc3ccccc3[nH]2)cc1` [2-PHENYL-1H-INDOLE]: the MIC against Escherichia coli [1] worked out at 1250 µg/mL (≈ 6470 µM); in the assay on Bacillus cereus, 625 µg/mL (≈ 3230 µM); against Candida albicans, 156 µg/mL (≈ 807 µM); against Cryptococcus neoformans [2] it was 625 µg/mL (≈ 3230 µM); with Staphylococcus aureus [3], 469 µg/mL (≈ 2430 µM); in the assay with Klebsiella pneumoniae, 313 µg/mL (≈ 1620 µM).

In the case of `COc1ccc2[nH]cc(-c3ccccc3C(C)=O)c2c1`, the MIC with Escherichia coli [1] came out at 313 µg/mL (≈ 1180 µM); against Bacillus cereus it was 156 µg/mL (≈ 588 µM); with Candida albicans it was 235 µg/mL (≈ 886 µM); in the assay on Cryptococcus neoformans [2], 39 µg/mL (≈ 147 µM); in the assay with Staphylococcus aureus [3], 625 µg/mL (≈ 2360 µM); against Klebsiella pneumoniae it was 313 µg/mL (≈ 1180 µM).

For `COc1ccc(-c2c[nH]c3ccc(OC)cc23)cc1`, the MIC in the assay with Escherichia coli [1] came out at 521 µg/mL (≈ 2060 µM); in the assay with Bacillus cereus, 156 µg/mL (≈ 616 µM); in the assay on Candida albicans it was 156 µg/mL (≈ 616 µM); against Cryptococcus neoformans [2] it was 29.3 µg/mL (≈ 116 µM); with Staphylococcus aureus [3], 313 µg/mL (≈ 1240 µM); with Klebsiella pneumoniae, 261 µg/mL (≈ 1030 µM).
